High-throughput results: PubChem, several laboratories
The list is not random: actives were taken first. Their share in the collection is about 2.2%.
EBI2 block: antagonists of human EBI2 receptor; P32249; EBI2 beta-arrestin recruitment, luminescence, 7a,25-OHC stimulated; inhibition, % at 5 µM; 0.81% of 360,000 active; in the data active means inhibition above about 38%;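 further: enzyme fragment complementation signal reports receptor beta-arrestin coupling in cells; 0% = agonist plus DMSO wells and 100% = wells without agonist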
HTR2A ag: mouse HTR2A agonism via beta-arrestin recruitment | CHO-K1 mHTR2A beta-arrestin complementation, luminescence; percent of 30 µM serotonin response | 0.66% of 360,000 active | activation, % at 7.6 µM | P35363 | AID 624169;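 active means activation above a run cutoff, the mean activation of all tested compounds plus 3 SD, cut at about 14% in these data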;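 further: 0% = plate median of compound wells and 100% = 30 µM serotonin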
APJ antag: antagonists of human APJ apelin receptor | inhibition, % at 20 µM | CHO-K1 APJ beta-arrestin complementation, luminescence | P35414 | AID 2521 | 0.32% of 330,000 active;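 active means inhibition above about 40% at 20 µM, limit read from the data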;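 further: cells challenged with 10 nM apelin-13 agonist together with compound; plate controls were apelin-13 plus DMSO wells for no effect and DMSO wells lacking apelin-13 for full effect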
Target sequence (P35414 whole entry, looked up): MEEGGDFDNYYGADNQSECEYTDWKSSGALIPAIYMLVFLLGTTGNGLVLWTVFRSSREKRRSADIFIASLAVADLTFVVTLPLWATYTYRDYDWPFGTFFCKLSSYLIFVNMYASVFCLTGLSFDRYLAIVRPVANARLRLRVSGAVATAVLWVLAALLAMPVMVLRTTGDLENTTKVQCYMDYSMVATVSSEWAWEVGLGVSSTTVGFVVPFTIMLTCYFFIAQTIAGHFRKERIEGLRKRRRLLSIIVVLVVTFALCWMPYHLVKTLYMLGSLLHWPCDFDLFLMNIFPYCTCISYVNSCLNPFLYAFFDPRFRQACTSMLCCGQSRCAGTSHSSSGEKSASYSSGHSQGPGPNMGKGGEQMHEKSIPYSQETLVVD
APJ agonist: activates the human apelin receptor APJ. AID 2520. 0.11% of 330,000 active. CHO-K1 APJ PathHunter beta-arrestin, luminescence; 0% DMSO wells, 100% apelin. activation, % at 20 µM. P35414;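 active means activation more than six SD over the plate average, tested at 20 µM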;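 further: 0% = DMSO alone and 100% = apelin-13 at 10 nM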
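Assay system: CHO-K1 APJ beta-arrestin complementation cell line / Compound: single test compound dose, 20 µM final, 1% DMSO / Times: overnight seeding, 90 min compound at 25 °C, 1 h detection / Technique: beta-gal luminescence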
CCR6 antag: CCR6 (human) receptor antagonism; P51684; 0.49% of 340,000 active; inhibition, % at 20 µM; CHO-K1 CCR6 PathHunter beta-arrestin, luminescence, CCL20-stimulated;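 active means compounds whose inhibition of the agonist-driven luminescence signal at 20 µM reaches about 50%, limit read from the data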;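 further: cells stimulated with CCL20 at 14 nM final; plate controls were DMSO with CCL20 for no effect and DMSO without agonist for full effect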
CXCR6 inh: inhibitors of human CXCR6 receptor; O00574; inhibition, % at 20 µM; AID 602244; CHO-K1 PathHunter CXCR6 beta-arrestin, luminescence; 0.36% of 360,000 active; in the data active means inhibition above about 34%, passing the limit was not always enough;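 further: antagonist mode with CXCL16 agonist at 10 nM final; 0% = 10 nM CXCL16 with DMSO and 100% = unstimulated wells without agonist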
OPRM1 ag: OPRM1 agonism in mouse HTR2A counterscreen | activation, % at 9.3 µM | shares compounds with HTR2A ag | U2OS OPRM1 beta-arrestin PathHunter, luminescence; DMSO 0%, DAMGO 9.3 µM 100% | 5.3% of 2,300 active;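 active means mean activation above the mean of DMSO-only wells plus 3 SD, cut at about 0.5% in these data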
m5-HT2A ag conf: confirmation of mouse HTR2A serotonin receptor agonists | AID 624381 | 19% of 2,300 active | shares compounds with HTR2A ag | CHO-K1 PathHunter beta-arrestin recruitment, luminescence; DMSO 0%, 30 µM serotonin 100% | activation, % at 7.6 µM;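 active means mean activation across triplicates above the hit threshold derived in the original primary screen, cut at about 15% in these data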
Numbers without * were called inactive; x = no result given.

SMILES	EBI2 block	HTR2A ag	APJ antag	APJ agonist	CCR6 antag	CXCR6 inh	OPRM1 ag	m5-HT2A ag conf
Cc1ccc(SCC(=O)NC(=O)NC(C)C)c(C)c1	-14	16*	-12	-4	7	1	0	5
COC(=O)[C@@H]1C[C@@]2(O)[C@H](O)[C@H](O)[C@H](O)C[C@H]2N1CC(c1ccccc1)c1ccccc1	-2	20*	6	0	-10	-10	-1	0
Cc1ccccc1Oc1ccc2c(c1)[C@@H]1C[C@H](N(C)C(=S)Nc3ccc(F)cc3)[C@H]([C@H](C)O)C(=O)N1CC2	-2	-1	x	x	x	5	x	x
CCS(=O)(=O)Nc1ccc(-c2cc(-c3ccccc3)c3cc(C)ccc3n2)cc1	19	15*	x	x	-5	-10	0	4
Cc1sc(/C=C2\C(=O)ON=C2c2ccccc2)cc1Br	x	x	2	-3	x	x	x	x
CC(C)(C)NC(=O)C(c1cc2ccccc2o1)n1c(=O)c(-c2ccco2)nc2ccccc21 (stereo not given)	13	16*	x	x	x	x	-1	-4
CCCC(=O)Nc1nc(-c2ccc3c(c2)OCCO3)cs1	-2	16*	10	0	-4	4	-1	-6
Cc1ccc(-n2c(C)nnc2SCC(=O)N(C)c2c(N)n(Cc3ccccc3)c(=O)[nH]c2=O)cc1	1	17*	1	-1	15	3	0	-2
c1ccc(CNc2nc(NCCc3ccncc3)c3sccc3n2)cc1	2	-9	x	x	x	4	x	x
Clc1ccccc1CN1CCN(c2ncccn2)CC1	7	28*	-12	1	13	3	0	98*
Cc1ccc(C)c(C(O)c2ncc(-c3ccccc3F)[nH]2)c1 (stereo not given)	0	3	x	x	x	-2	x	x
COC(=O)Cc1ccc(OC2(C)CCN(Cc3ccccc3OC(F)F)C2)cc1 (stereo not given)	-5	-5	x	x	x	0	x	x
c1ccc(Cc2noc(CN3CCCC(CN4CCOCC4)C3)n2)cc1 (stereo not given)	-8	15*	1	-1	4	-8	0	0
CN(C)Cc1csc(NC(=O)Nc2ccccc2C(C)(C)C)n1	8	-5	x	x	x	8	x	x
CC(/C=C/C1(O)C(C)CC(O)CC1(C)C)OC1OC(CO)C(O)C(O)C1O (stereo not given)	-1	39*	-29	-2	9	-5	-1	-1
Cc1nn2c(c1-c1ccccc1)NC1=C(C(=O)CCC1)C2c1ccccc1 (stereo not given)	-17	16*	10	-4	15	-1	-1	-3
Cn1cc(C(F)(F)F)nc1-c1ccc(OCC(O)CNCCOc2ccc(O)c(C(N)=O)c2)cc1 (stereo not given)	0	33*	-2	-5	6	-1	-1	116*
CCOc1ccc(/C=C2/SC(=S)N(C(C(=O)O)c3ccccc3)C2=O)cc1OCC (stereo not given)	-7	-1	x	x	30	25	x	x
O=C(Nc1ccc(Nc2ccccc2)cc1)c1ccc(Cl)c([N+](=O)[O-])c1	5	-9	4	0	22	9	x	x
CC(Cc1c[nH]c2ccccc12)NC(=O)OCCCl (stereo not given)	-1	20*	2	-2	-5	-2	-1	-1
CCN(c1ccc(C)c(C)c1)S(=O)(=O)c1ccc2c(c1)CCN2C(=O)CCC(=O)O	-5	-1	15	-3	5	7	x	x
Cc1ccccc1C(=O)N(C)[C@H]1C[C@H]2c3[nH]c4ccccc4c3CCN2C(=O)[C@H]1[C@H](C)O	-2	7	x	x	x	0	x	x
CCOC(=O)c1c(C)[nH]c(C(=O)CN2CCN(CC)CC2)c1C	5	2	-2	-2	4	0	x	x
COc1cccc(CNCCNC(=O)c2nonc2N)c1	-5	19*	12	-3	-4	-7	-1	-5
